An excerpt weighted towards active compounds, which were near 4.3% of everything screened.
Yeast growth inh = yeast BB579 growth reduction in restrictive medium. S. cerevisiae BB579 growth, OD615, 48 h. inhibition, % at 10 µM. 140,000 compounds, 0.51% hits. AID 804;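 active means inhibition above a set limit, 3 SD over the mean compound inhibition, cut at about 44% in these data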
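Test system: S. cerevisiae DeaD strain BB579 yeast; Medium: restrictive CSMM-D medium; Compound: one dose, 10 µM compound with 0.25% DMSO; Incubation: 4 h cell preincubation, 48 h compound exposure, 30 °C humidified; Signal: OD at 615 nm; Benchmarks: amphotericin B at 10 µg/mL as positive control.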
Yeast life ext = extends the lifespan of yeast. S. cerevisiae growth with nicotinamide, OD615; deaD strain in restrictive glucose medium. inhibition of the nicotinamide effect, % at 10 µM. 130,000 compounds, 0.68% hits;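 active means inhibition above a set limit, placed 3 SD over the median of all compounds, cut at about 26% in these data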;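 further: 0% = nicotinamide-treated wells and 100% = cells grown without nicotinamide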
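Test system – modified budding yeast, DeaD strain · Compound – single dose 10 µM compound, 0.25% DMSO · Times – culture preincubation 4 h, compound exposure 48 h, both 30 °C · Detection – optical density (absorbance) at 615 nm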
RAM inhibit = inhibitors of the yeast RAM network; inhibition, % at 50 µM; 190,000 compounds, 1.8% hits; AID 868; S. cerevisiae dse1pr::URA3 reporter, 5-FOA growth OD615, 2 d; analog-sensitive cbk1-as2 kinase mutant strain;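 active means inhibition above a set limit, 3 SD over mean compound inhibition, cut at about 8.4% in these data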;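 further: 0% = DMSO-only wells with no growth and 100% = 10 µM 1-NA-PP1 full growth; inhibition rescues growth on 5-FOA so higher OD means more RAM inhibition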
WT yeast gro inh = growth inhibition of WT yeast, mitochondrial fusion screen; inhibition, % at 10 µM; 190,000 compounds, 2.1% hits; mitochondrial fusion phenotypic screen, WT strain; in the data active means inhibition above about 58%; tested in S. cerevisiae
RAM 5-FOA = restores 5-FOA growth of efflux-deficient yeast; AID 1305; max inhibition, %; 1,200 tested, under 10 active; S. cerevisiae efflux-deficient reporter strain, 5-FOA growth OD615, 2 days; shares compounds with RAM inhibit; call rule not given here;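 further: plate controls were vehicle for no effect and reference inhibitor for full effect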
* hit, by the source's call; nt = no result shown.

SMILES | Yeast growth inh | Yeast life ext | RAM inhibit | WT yeast gro inh | RAM 5-FOA
CC1=CC(=C2C(=O)NC(=O)NC2=O)C=C(C(F)(F)F)N1C(C)C | -20 | 0 | 0 | 1 | nt
CN1/C(=C\C=C2C(=O)NC(=S)NC2=O)C(C)(C)c2ccccc21 | nt | nt | 11* | 15 | 5
CN1CCC2(CC1)CC(NC=O)c1ccccc1O2 (stereo not given) | nt | nt | 2 | -3 | nt
O=C(c1ccco1)c1cn(Cc2ccccc2Cl)c2ccccc12 | -29 | -9 | 18* | 41 | 4
COc1cccc(NP(=O)(Oc2ccccc2Cl)Oc2ccccc2Cl)c1 | -28 | 11 | 13* | 40 | 2
CN(C[C@H](Cc1ccccc1)N(C[C@H](Cc1ccccc1)N(CCC(C)(C)C)N=O)N=O)N=O | nt | nt | 13* | 14 | 3
CC(C)Oc1cccc(NC(=O)c2cccn(Cc3ccc4c(c3)OC(F)(F)O4)c2=O)c1 | -74 | -4 | 13* | 15 | 1
CCOC(=O)Cc1csc(NC(=O)c2c(O)c3ccccc3n(CCC(C)C)c2=O)n1 | nt | nt | 12* | -6 | 3
C#CCN(C)[C@H](C)Cc1ccccc1 | nt | nt | nt | -1 | nt
O=c1c2ccc(Cl)cc2[nH]c(=S)n1-c1cccnc1 | nt | nt | 16* | 1 | 2
CCOc1ccc(NC(=O)c2c(C)nn(Cc3ccccc3)c2Cl)cc1 | -16 | -3 | 2 | -6 | nt
CCC(C)C1(CC)C(=O)NC(=O)N=C1N (stereo not given) | -5 | -5 | 0 | -4 | nt
COc1ccc(C)cc1NC(=O)c1c(C)nn(Cc2ccccc2)c1Cl | -46 | -5 | 13* | 25 | 3
CCC(C)N=Cc1c(O)n(-c2ccccc2)c(=O)[nH]c1=O (stereo not given) | -38 | 1 | 0 | -14 | nt
O=C(Nc1cccc(C(F)(F)F)c1)c1cccn(Cc2ccc3c(c2)OC(F)(F)O3)c1=O | -72 | -13 | 14* | 43 | 3
CCC(=O)Oc1ccc(C(=O)Nc2cccc(C(=O)c3ccccc3)c2)cc1 | -41 | 3 | 12* | 8 | 0
O=C(c1ccco1)c1cn(Cc2ccccc2)c2ccccc12 | -1 | -10 | 6 | 27 | nt
CC(C)CCN(N=O)[C@@H](Cc1ccccc1)CN(N=O)[C@@H](Cc1ccccc1)CN(C)N=O | nt | nt | 20* | 5 | 8
OC1CCCCC1N1CCC(c2ccccc2)CC1 (stereo not given) | -61 | 7 | 1 | -3 | nt
O=C(COc1ccccc1)c1cn(Cc2ccccc2)c2ccccc12 | -25 | 0 | 12* | -2 | 5
COc1cccc(-n2c(=S)[nH]c3ccccc3c2=O)c1 | nt | nt | 1 | -10 | nt
Clc1cccc(C2NCCc3[nH]cnc32)c1 (stereo not given) | -22 | -2 | 1 | 10 | nt
CCc1ccccc1N1C(=O)NC(=O)/C(=C\c2cc(C)n(C)c2C)C1=O | -10 | 0 | 4 | -11 | nt
CC1(C)OC(c2ccccc2)=C/C(=C/C=C2C(=O)NC(=S)NC2=O)O1 | nt | nt | 18* | -11 | 6
CCCCCCN=C(C)c1c(O)n(CCCC)c(=O)[nH]c1=O | -27 | -8 | 1 | 7 | nt
Cc1ccsc1C(=O)C1CCCN(Cc2cccn2-c2ccccn2)C1 (stereo not given) | nt | nt | 2 | 2 | nt

From PubChem BioAssay
